What is called inhibition is the percentage by which the read-out fell short of the control. High values mean a strong effect, low ones a weak effect.

Where a name gives a salt, the structure may show the parent alone. Calls of active or inactive are those of the source. No cut-off for these calls is given here.

Series [1] addresses Transcription factor p65 (Mus musculus) (UniProt Q04207). Put plainly: Inhibition of […]/NFkappaB nuclear translocation in LPS-stimulated mouse RAW 264.7 cells administered at 10 uM for 30 mins after LPS challenge. The format is cell-based. The method, boiled down:
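RAW 264.7 cells were grown on gelatine-coated coverslips and preincubated with 10 µM compound for 30 min, then given LPS for 30 min. Cells were fixed in 2% formalin, permeabilized with 0.2% Triton X-100 and blocked in 5% BSA. They were stained with anti-p65 (1:50, 2 h, room temperature) plus FITC secondary (1 h) and imaged by confocal microscopy at 488 nm excitation.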

Series [2] relates to RAW. Put plainly: Inhibition of DNA binding of NF-kappaB in LPS-stimulated mouse RAW 264.7 cells administered at 5 uM […] by EMSA. The format is cell-based. A digest of the protocol:
(§1)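 RAW 264.7 cells were pretreated with compound for 30 min, then stimulated with LPS (100 ng/ml in methods) for 60 min. Nuclear extracts were made by hypotonic HEPES swelling with NP-40, then hypertonic 0.4 M NaCl extraction. Equal nuclear protein was incubated with labelled NF-κB probe for 30 min at room temperature, resolved on a 4.5% native gel and imaged by phosphorimager.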
(In EMSA bound probe runs differently from free probe, usually more slowly.)

The test system of series [3] is RAW. Put plainly: Inhibition of DNA binding of NF-kappaB in LPS-stimulated mouse RAW 264.7 cells administered at 10 uM […] by EMSA. The format is cell-based. A digest of the protocol: as §1
In series [4] the test system is RAW. Put plainly: Inhibition of DNA binding of NF-kappaB isolated from LPS-stimulated mouse RAW 264.7 cells administered at 250 uM after 30 mins by EMSA. The format is cell-free. The method, boiled down: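 Nuclei from LPS-stimulated RAW 264.7 macrophages served as the source of active NF-κB. Equal amounts of nuclear protein were incubated with compound for 30 min, with or without 2 mM DTT. Radiolabelled NF-κB consensus probe was then added for 30 min at room temperature. Complexes were resolved on a 4.5% native gel and imaged by phosphorimager.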

In series [5] the test system is RAW. Put plainly: Effect on IkappaB phosphorylation in LPS-stimulated mouse RAW 264.7 cells […]. The format is cell-based.
A further series has as its system HEK293. Put plainly: Inhibition of NF-kappaB-mediated gene transcription in HEK293 cells by luciferase reporter gene assay. The format is cell-based. As to conditions: Homo sapiens. The method, boiled down:
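HEK293 cells were transfected with pNF-κB-luc by Ca²⁺-phosphate, reseeded at 15,000 cells/well and grown for 16 h. They were pretreated with compound for 30 min, then stimulated with TNF-α 1 ng/ml for 6 h. Lysates were assayed for luciferase by luminometer. Data are means ± SD of at least four experiments in triplicate, ANOVA/Dunnett.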
On the technique in general: Reporter assays use an easily measured gene product as a stand-in for the process of interest.

Series [6] has as its system RAW. Put plainly: Effect on IkappaB degradation in LPS-stimulated mouse RAW 264.7 cells administered at 10 uM for 30 mins […]. The format is functional, cell-based. A digest of the protocol:
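RAW 264.7 cells were pretreated with 10 µM compound for 30 min, then stimulated with LPS for the indicated times. Cells were lysed in SDS buffer, run on 10–12% gels and blotted to PVDF. Blots were probed for phospho-IκB, IκB after stripping, and tubulin, with ECL detection. Densitometric p-IκB/IκB ratios are given as fold of unstimulated control; three independent experiments, means ± SD.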

A short description of series [7]: Cytotoxicity against mouse RAW 264.7 cells. It is filed as cell-based. The method, boiled down:
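RAW 264.7 cells (DMEM, 10% heat-inactivated FBS, passages 5–20) were first run through the 20 h LPS nitrite assay. Attached cells were then stained with 0.5% Crystal Violet in 20% methanol. Bound dye was dissolved in 50% 1 M sodium citrate/50% ethanol and absorbance read at 540 nm.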

Series [8] has as its system RAW. Put plainly: Inhibition of LPS-stimulated nitric oxide production in mouse RAW 264.7 cells at 10 uM after 20 hrs relative to control. The format is functional. The method, boiled down:
(§2)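 RAW 264.7 cells were seeded in 96-well plates and cultured for 2 days. Compound was added, then LPS immediately after, for 20 h. Nitrite in the supernatant was measured by Griess reaction (sulfanilamide plus N-(1-naphthyl)ethylenediamine) at 550 nm against a 620 nm reference, quantified from a sodium nitrite standard curve. Runs were in triplicate; data are means ± SD of six independent experiments, ANOVA/Dunnett.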

For series [9], the system named is RAW. Put plainly: Inhibition of LPS-stimulated nitric oxide production in mouse RAW 264.7 cells at 5 uM after 20 hrs relative to control. It is filed as functional. A digest of the protocol:
as §2

Chain of Transcription factor p65 (Mus musculus) (Q04207 whole entry): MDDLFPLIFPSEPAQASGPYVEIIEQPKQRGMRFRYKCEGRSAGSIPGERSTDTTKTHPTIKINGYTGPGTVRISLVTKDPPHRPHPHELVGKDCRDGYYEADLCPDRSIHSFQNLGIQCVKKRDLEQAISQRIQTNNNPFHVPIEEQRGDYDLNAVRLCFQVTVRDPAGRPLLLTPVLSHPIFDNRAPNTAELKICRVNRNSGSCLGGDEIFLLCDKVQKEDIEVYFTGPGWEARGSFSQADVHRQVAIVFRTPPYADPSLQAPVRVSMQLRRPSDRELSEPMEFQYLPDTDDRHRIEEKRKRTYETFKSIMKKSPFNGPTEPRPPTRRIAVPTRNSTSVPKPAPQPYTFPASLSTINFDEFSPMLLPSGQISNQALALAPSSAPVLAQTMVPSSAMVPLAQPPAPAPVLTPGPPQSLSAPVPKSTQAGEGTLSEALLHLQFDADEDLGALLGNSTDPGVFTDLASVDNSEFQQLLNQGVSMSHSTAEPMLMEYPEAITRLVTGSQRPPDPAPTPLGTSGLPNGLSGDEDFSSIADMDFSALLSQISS

Regarding `C=C1C(=O)O[C@@H]2C3O[C@]3(C)CC/C=C(\C)CC[C@@H]12` (some centres not stated), the result (in [1]; in the series with RAW [2]) was Active.

With `C[n+]1c2ccccc2cc2[n-]c3ccccc3c21`, the result in the series on RAW [3], in the series with RAW [4] and in the series on RAW [2] was Active. Besides, the result (in series [1]; with RAW [5]; in the series on RAW [6]) was inactive. The Activity entry in the series on HEK293 was “Dose-dependent effect”.

On to `C[n+]1c2ccccc2cc2[n-]c3ccccc3c21` [CRYPTOLEPINE], for which the outcome in series [7] was Active.

Consider `C[n+]1c2ccccc2cc2[n-]c3ccccc3c21` [CRYPTOLEPINE HYDROCHLORIDE], for which, in the series on RAW [8], at 10 µM the inhibition was 50%. The compound also had an inhibition at 5 µM with RAW [9] of 30%.
